Results from ChEMBL document CHEMBL1135830, “NMR-based modification of matrix metalloproteinase inhibitors with improved bioavailability” (J Med Chem, 2002).

Test system: Rattus norvegicus
Assay: Bioavailability after peroral administration at 30 mg/kg against Stromelysin in rat
Type: ADME, organism-based
Conditions: not given
Method in brief: (§1)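 Rats (4 per compound, across two studies) dosed orally at 30 mg/kg in hydroxypropyl methyl cellulose. Tail-vein blood drawn at intervals over 7 h, deproteinated with 2 volumes methanol containing 0.1% acetic acid. Drug level in the extract quantified by bioassay against recombinant stromelysin.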

| IC50 [µM] | Structure (SMILES) |
| --- | --- |
| 0.34 | N#Cc1ccc(-c2ccc(OCCOc3ccc4ccccc4c3C(=O)NO)cc2)cc1 |
| 0.057 | N#Cc1ccc(-c2ccc(OCCC(=O)NO)cc2)cc1 |

Molecular target: T1, Stromelysin-1 (Homo sapiens, UniProt P08254)
T1 sequence (P08254 whole entry): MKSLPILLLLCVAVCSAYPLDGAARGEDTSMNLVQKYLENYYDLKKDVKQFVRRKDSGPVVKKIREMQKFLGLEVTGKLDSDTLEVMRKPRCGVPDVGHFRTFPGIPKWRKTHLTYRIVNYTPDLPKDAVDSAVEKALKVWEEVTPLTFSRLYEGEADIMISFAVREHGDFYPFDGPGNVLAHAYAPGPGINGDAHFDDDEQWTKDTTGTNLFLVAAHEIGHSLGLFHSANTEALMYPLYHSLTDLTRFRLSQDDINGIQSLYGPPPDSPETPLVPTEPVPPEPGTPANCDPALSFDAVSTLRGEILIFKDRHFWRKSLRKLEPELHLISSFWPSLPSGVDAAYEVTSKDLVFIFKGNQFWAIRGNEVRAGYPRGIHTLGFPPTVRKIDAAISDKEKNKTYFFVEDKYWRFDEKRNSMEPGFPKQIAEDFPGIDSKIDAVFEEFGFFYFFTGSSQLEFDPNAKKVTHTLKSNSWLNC
Assay: Inhibition of Stromelysin (MMP-3)
Parameters: species or system Rattus norvegicus
Conditions: not given

| IC50 [µM] | Structure (SMILES) |
| --- | --- |
| 50 | O=C(NO)c1cccc2ccccc12 |
| 0.062 | N#CCc1cccc(-c2ccc(S(=O)(=O)CCOc3ccc4ccccc4c3C(=O)NO)cc2)c1 |
| 10 | N#Cc1ccc(-c2ccc(OCCCOc3ccc4ccccc4c3C(=O)NO)cc2)cc1 |
| 10 | COc1ccc(-c2ccc(S(=O)(=O)NCCc3ccc4ccccc4c3C(=O)NO)cc2)cc1 |
| > 10 | N#Cc1ccc(-c2ccc(OCc3ccc4ccccc4c3C(=O)NO)cc2)cc1 |

Molecular target: T1, Stromelysin-1
Assay: Binding to stromelysin (MMP-3) in the presence of 1-Napthohydroxamate
Parameters: species or system Rattus norvegicus
Conditions: not given
Method in brief: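 Catalytic domain of stromelysin (residues 81-256), uniformly ¹⁵N-labeled, at 0.3 mM in H₂O/D₂O (9/1) with 50 mM Tris pH 7.0, 20 mM CaCl₂ and 0.05% sodium azide. Compounds were added from perdeuterated DMSO solutions. Binding was detected as changes in sensitivity-enhanced ¹⁵N HSQC spectra (500 MHz), recorded with and without compound.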

| Kd [µM] | Structure (SMILES) |
| --- | --- |
| < 50 | N#Cc1ccc(-c2ccc(O)cc2)cc1 |
| 150 | Oc1ccc(-c2ccc(O)cc2)cc1 |

| Structure (SMILES) | Kd [µM] |
| --- | --- |
| c1ccc(-c2ccncc2)cc1 | 900 |

Molecular target: T1, Stromelysin-1
Assay: Binding to stromelysin (MMP-3) in the presence of acetohydroxamic acid
Parameters: species or system Rattus norvegicus
Conditions: not given
Method in brief: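 Uniformly 15N-labeled stromelysin catalytic domain (residues 81-256) at 0.3 mM in 50 mM Tris, pH 7.0, H2O/D2O 9/1, with 20 mM CaCl2 and 0.05% sodium azide. Sensitivity-enhanced 15N HSQC spectra were recorded at 500 MHz with and without compound added in perdeuterated DMSO. Binding was read from changes in the HSQC spectrum.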

| Kd [µM] | Structure (SMILES) |
| --- | --- |
| < 50 | N#Cc1ccc(-c2ccc(O)cc2)cc1 |

Molecular target: T1, Stromelysin-1
Assay: Binding to stromelysin (MMP-3) in place of acetohydroxamic acid.
Parameters: species or system Rattus norvegicus
Conditions: not given
Method in brief: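 Binding detected by sensitivity-enhanced 15N HSQC on uniformly 15N-labeled stromelysin catalytic domain (residues 81-256), 0.3 mM protein in H2O/D2O 9:1 Tris buffer 50 mM pH 7.0, 20 mM CaCl2, 0.05% sodium azide. Ligands added from perdeuterated DMSO, screened at 25.0 mM each; spectra with versus without compound compared for shifts at 500 MHz.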

| Kd [µM] | Structure (SMILES) |
| --- | --- |
| 50 | O=C(NO)c1cccc2ccccc12 |
| > 25000 | CC(=O)c1ccccn1 |
| > 25000 | CCOC(=O)CC(=O)C(F)(F)F |
| 150 | SCc1cccs1 |
| > 25000 | O=C(CC(=O)C(F)(F)F)c1ccccc1 |
| 7000 | O=C(NO)c1ccccc1 [BENZOHYDROXAMATE] |
| > 25000 | CCOC(=O)NO [ETHYL HYDROXYCARBAMATE] |
| > 25000 | NC(=O)NO [HYDROXYUREA] |
| 3000 | O=C(O)CCS [MERCAPTOPROPIONIC ACID] |
| > 25000 | NC(=O)c1ccccc1O [SALICYLAMIDE] |

| Structure (SMILES) | Kd [µM] |
| --- | --- |
| O=C(O)c1ccccc1O [SALICYLIC ACID] | > 25000 |

Test system: not listed separately
Assay: Half-life period was determined
Type: ADME
Conditions: not given
Method in brief: as §1

| half-life [h] | Structure (SMILES) |
| --- | --- |
| 2 | N#Cc1ccc(-c2ccc(OCCOc3ccc4ccccc4c3C(=O)NO)cc2)cc1 |

Test system: not listed separately
Assay: Cmax was determined
Type: ADME, organism-based
Conditions: in vivo
Method in brief: as §1

| Cmax [µM] | Structure (SMILES) |
| --- | --- |
| 28 | N#Cc1ccc(-c2ccc(OCCOc3ccc4ccccc4c3C(=O)NO)cc2)cc1 |
